Values after ≈ are worked out from the molar mass of the structure shown.

Type in all cases: functional
Experiment [1] concerns Clostridioides difficile. Nature of the experiment: Antibacterial activity against Clostridium difficile ATCC 700057 in presence of 33 mg/L of calcium ion by CLSI agar dilution method. On the technique in general: In agar dilution the substance is mixed into plates at graded concentrations.
Experiment [2] has as its system Clostridioides difficile. In words: Antibacterial activity against Clostridium difficile ATCC 9689 in presence of 33 mg/L of calcium ion by CLSI agar dilution method.
Experiment [3] relates to Clostridioides difficile. In words: Ratio of MIC for Clostridium difficile ATCC 700057 at pH 6 to MIC for Clostridium difficile ATCC 700057 at pH 7.5 by broth microdilution method. Summed up: (§1)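 Broth microdilution in brucella broth buffered at 10 or 100 mM with NaH2PO4·H2O (pH 7.0), MOPS (pH 8.0) or TAPS (pH 9.0), pH set in ambient air. Final anaerobic pH ranges were 6–7.6 (10 mM) and 6–8.1 (100 mM). Plates were equilibrated anaerobically for at least 3 h before inoculation. Data were pooled from three experiments, and ratios were taken between MICs at the two pH values.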
For orientation: In broth dilution the organism is exposed to a series of concentrations in liquid medium.

Experiment [4] concerns Clostridioides difficile. Nature of the experiment: Antibacterial activity against Clostridium difficile ATCC 9689 in presence of 21 mg/L of magnesium ion by CLSI agar dilution method.
In experiment [5] the test system is Clostridioides difficile. Nature of the experiment: Ratio of MIC for Clostridium difficile ATCC 9689 at pH 6 to MIC for Clostridium difficile ATCC 9689 at pH 8.1 by broth microdilution method. Summed up:
as §1

Experiment [6] relates to Clostridioides difficile. Nature of the experiment: Ratio of MIC for Clostridium difficile ATCC 700057 at pH 6 to MIC for Clostridium difficile ATCC 700057 at pH 8.1 by broth microdilution method. The procedure, abridged: as §1
For experiment [7], the system named is Clostridioides difficile. Nature of the experiment: Ratio of MIC for Clostridium difficile ATCC 9689 at pH 6 to MIC for Clostridium difficile ATCC 9689 at pH 7.5 by broth microdilution method. Summed up: as §1
In experiment [8] the test system is Clostridioides difficile. Nature of the experiment: Antibacterial activity against Clostridium difficile ATCC 700057 in presence of 21 mg/L of magnesium ion by CLSI agar dilution method.
In experiment [9] the test system is Clostridioides difficile. Nature of the experiment: Antibacterial activity against Clostridium difficile ATCC 9689 by CLSI agar dilution method using 10^5 to 10^8 CFU/ml inoculum. Summed up: (§2)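 CLSI agar dilution in a glove box (10% H2, 5% CO2, 85% N2). A ~10^8 CFU/ml suspension was serially diluted 10-fold to 10^5–10^8 CFU/ml and 2 μl was spotted (10^2–10^5 CFU/spot). Runs were done at least in duplicate; the mode was reported, or the higher value when replicates split evenly.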

For experiment [10], the system named is Clostridioides difficile. In words: Antibacterial activity against Clostridium difficile ATCC 700057 in presence of 75 mg/L of calcium ion by CLSI agar dilution method.
Experiment [11] relates to Clostridioides difficile. In words: Ratio of MIC for Clostridium difficile ATCC 700057 at pH 6.2 to MIC for Clostridium difficile ATCC 700057 at pH 7.9 by CLSI agar dilution method. Summed up:
(§3)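 Agar dilution MICs were measured over anaerobic pH 6.2–8.0. Media were buffered with 100 mM NaH2PO4 (pH 7) or TAPS (pH 8) and set in ambient air above the target pH. After 3 h equilibration in the chamber (5% CO2), anaerobic pH was checked with a flat-bottomed probe. The pH 8.0 run was repeated, and ratios were taken between MICs at the two pH values.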

Experiment [12] deals with Clostridioides difficile. In words: Antibacterial activity against Clostridium difficile ATCC 700057 by CLSI agar dilution method using 10^5 to 10^8 CFU/ml inoculum. The procedure, abridged:
as §2

The subject of experiment [13] is Clostridioides difficile. In words: Antibacterial activity against Clostridium difficile ATCC 9689 in presence of 57 mg/L of magnesium ion by CLSI agar dilution method.
For experiment [14], the system named is Clostridioides difficile. In words: Antibacterial activity against Clostridium difficile ATCC 700057 in presence of 57 mg/L of magnesium ion by CLSI agar dilution method.
The subject of experiment [15] is Clostridioides difficile. In words: Ratio of MIC for Clostridium difficile ATCC 9689 at pH 7 to MIC for Clostridium difficile ATCC 9689 at pH 7.9 by CLSI agar dilution method. The procedure, abridged: as §3
Experiment [16] has as its system Clostridioides difficile. Nature of the experiment: Antibacterial activity against Clostridium difficile ATCC 9689 in presence of 45 mg/L of calcium ion by CLSI agar dilution method.
For experiment [17], the system named is Clostridioides difficile. In words: Ratio of MIC for Clostridium difficile ATCC 9689 at pH 6.2 to MIC for Clostridium difficile ATCC 9689 at pH 7.9 by CLSI agar dilution method. Summed up: as §3
Experiment [18] deals with Clostridioides difficile. In words: Antibacterial activity against Clostridium difficile ATCC 700057 in presence of 45 mg/L of calcium ion by CLSI agar dilution method.
The subject of experiment [19] is Clostridioides difficile. In words: Ratio of MIC for Clostridium difficile ATCC 700057 at pH 7 to MIC for Clostridium difficile ATCC 700057 at pH 7.9 by CLSI agar dilution method. The procedure, abridged: as §3
Experiment [20] has as its system Clostridioides difficile. Nature of the experiment: Antibacterial activity against Clostridium difficile ATCC 9689 in presence of 30 mg/L of magnesium ion by CLSI agar dilution method.
In experiment [21] the test system is Clostridioides difficile. Nature of the experiment: Antibacterial activity against Clostridium difficile ATCC 700057 in presence of 30 mg/L of magnesium ion by CLSI agar dilution method.
In experiment [22] the test system is Clostridioides difficile. In words: Antibacterial activity against Clostridium difficile ATCC 9689 in presence of 75 mg/L of calcium ion by CLSI agar dilution method.

As a reminder, the MIC is the smallest concentration in the dilution series that meets the test's criterion for growth inhibition. Consider `CN[C@H](CC(C)C)C(=O)N[C@H]1C(=O)N[C@@H](CC(N)=O)C(=O)N[C@H]2C(=O)N[C@H]3C(=O)N[C@H](C(=O)N[C@H](C(=O)O)c4cc(O)cc(O)c4-c4cc3ccc4O)[C@H](O)c3ccc(c(Cl)c3)Oc3cc2cc(c3O[C@@H]2O[C@H](CO)[C@@H](O)[C@H](O)[C@H]2O[C@H]2C[C@](C)(N)[C@H](O)[C@H](C)O2)Oc2ccc(cc2Cl)[C@H]1O` [VANCOMYCIN], for which the MIC in experiment [1], in experiment [2], in [4] and in experiment [8] was 1 mg/L in each case. Besides, the Ratio in experiment [3] was 8; in experiment [5], 16; in [6], 16; in experiment [7], 8.
Regarding `CCc1c(Cl)c(O)c(Cl)c(O)c1C(=O)O[C@H]1[C@H](O)[C@H](OC)[C@H](OC/C2=C\C=C\C[C@H](O)/C(C)=C/[C@H](CC)[C@@H](O[C@@H]3OC(C)(C)[C@@H](OC(=O)C(C)C)[C@H](O)[C@@H]3O)/C(C)=C/C(C)=C/C[C@@H]([C@@H](C)O)OC2=O)O[C@@H]1C` [FIDAXOMICIN], the minimal inhibitory concentration (MIC) was determined as 0.063 mg/L (≈ 0.0595 µM) in experiment [9]; 0.125 mg/L in [10]; 0.125 mg/L in experiment [1]; 0.125 mg/L (≈ 0.118 µM) in experiment [12]; 0.063 mg/L in experiment [2]; 0.063 mg/L in experiment [13]. In addition, the MIC came to 0.063 mg/L in experiment [4]; 0.125 mg/L in experiment [14]; 0.063 mg/L in experiment [16]; 0.125 mg/L in [18]; 0.063 mg/L in experiment [20]; 0.125 mg/L in experiment [21]. For the same compound, the MIC in [8] was determined as 0.125 mg/L; in experiment [22], 0.063 mg/L. Besides, the Ratio stood at 8 in experiment [11]; 8 in [3]; 16 in [5]; 8 in experiment [15]; 8 in experiment [17]; 8 in experiment [19]. The Ratio is recorded as 16 in experiment [6] and 8 in experiment [7].

The values above are taken from ChEMBL document CHEMBL1255471, “Effects of inoculum, pH, and cations on the in vitro activity of fidaxomicin (OPT-80, PAR-101) against Clostridium difficile” (2010).
